Columns and labels:
[1] = Antiproliferative activity in mouse BAF3 cells after 72 hrs by CCK8 assay; format: cell-based
Outline: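 IL-3-independent BaF3 cells carrying tel-c-KIT constructs, grown in RPMI 1640 with 10% FBS. Cells at 1.5-5 × 10^4 cells/mL mixed directly with serial compound dilutions, 72 h at 37 °C, 5% CO2. CCK-8 read-out at 450 nm, normalized to DMSO; GI50 by curve fitting.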

[2] = target: Mast/stem cell growth factor receptor Kit (Homo sapiens, UniProt P10721); assay: Inhibition of wild type TEL fused c-KIT (unknown origin) transfected in mouse BAF3 cells assessed as growth inhibition after 72 hrs by CCK8 assay; format: cell-based; details: baf3, 72 h
Sequence of Mast/stem cell growth factor receptor Kit (P10721 whole entry, the tested form may be a part): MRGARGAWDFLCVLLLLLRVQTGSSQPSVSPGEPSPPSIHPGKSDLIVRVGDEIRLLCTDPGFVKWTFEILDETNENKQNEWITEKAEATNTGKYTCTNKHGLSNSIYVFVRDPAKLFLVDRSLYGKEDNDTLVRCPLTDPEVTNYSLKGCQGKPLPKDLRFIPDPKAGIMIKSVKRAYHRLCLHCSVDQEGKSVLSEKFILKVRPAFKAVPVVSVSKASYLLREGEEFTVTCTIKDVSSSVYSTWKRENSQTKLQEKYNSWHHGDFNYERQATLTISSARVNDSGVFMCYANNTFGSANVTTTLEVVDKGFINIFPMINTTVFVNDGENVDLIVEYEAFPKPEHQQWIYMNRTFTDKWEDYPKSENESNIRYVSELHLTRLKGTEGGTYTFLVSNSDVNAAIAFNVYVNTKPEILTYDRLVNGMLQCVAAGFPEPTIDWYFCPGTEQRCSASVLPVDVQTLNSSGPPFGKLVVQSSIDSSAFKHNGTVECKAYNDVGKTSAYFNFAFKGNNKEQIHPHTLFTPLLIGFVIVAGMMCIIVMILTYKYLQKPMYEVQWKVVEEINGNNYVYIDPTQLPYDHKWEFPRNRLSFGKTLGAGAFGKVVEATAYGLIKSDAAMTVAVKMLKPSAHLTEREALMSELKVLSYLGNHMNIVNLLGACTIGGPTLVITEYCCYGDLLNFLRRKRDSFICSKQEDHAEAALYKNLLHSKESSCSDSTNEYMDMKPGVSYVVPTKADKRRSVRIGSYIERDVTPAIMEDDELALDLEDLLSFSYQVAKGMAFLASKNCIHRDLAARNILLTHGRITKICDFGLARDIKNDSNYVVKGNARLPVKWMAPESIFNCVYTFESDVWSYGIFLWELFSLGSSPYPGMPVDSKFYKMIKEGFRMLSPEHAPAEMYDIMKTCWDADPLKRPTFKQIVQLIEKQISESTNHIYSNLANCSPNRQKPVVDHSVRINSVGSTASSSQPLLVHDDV
Outline: (§1)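 IL-3 independent BaF3 cells stably expressing tel-c-KIT wt or tel-c-KIT T670I, grown in RPMI 1640 with 10% FBS, 2% L-glutamine, 37 °C, 5% CO2. Suspension cells at 1.5 to 5 × 10^4 cells/mL mixed with serial compound dilutions and incubated 72 h. Viability read by CCK-8 absorbance at 450 nm, normalized to DMSO; GI50 from curve fit. Selectivity is wt GI50 over T670I GI50.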

[3] = system: Mast/stem cell growth factor receptor Kit (Homo sapiens), P10721 [T670I]; assay: Inhibition of TEL fused c-KIT T670I mutant (unknown origin) transfected in mouse BAF3 cells assessed as growth inhibition after 72 hrs by CCK8 assay; format: cell-based
Sequence of Mast/stem cell growth factor receptor Kit (Homo sapiens), P10721 [T670I] (P10721 whole entry T670I, the tested form may be a part): as the sequence (P10721 whole entry, the tested form may be a part) above, with T670I counted along it
Outline: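 Tel-c-KIT-transformed BaF3 lines (IL-3 independent) kept in RPMI 1640 with 10% FBS, 2% L-glutamine and pen/strep. Cells at 1.5 to 5 × 10^4 cells/mL mixed with graded compound and incubated 72 h at 37 °C, 5% CO2. Viability by CCK-8 absorbance at 450 nm, normalized to DMSO. GI50 from dose–response fit.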

[4] = Selectivity ratio, ratio of inhibition of wild type TEL fused c-KIT (unknown origin) transfected in mouse BAF3 cells assessed as growth inhibition to inhibition of TEL fused c-KIT T670I mutant (unknown origin) transfected in mouse BAF3 cells assessed as growth inhibition; parameters: species or system Homo sapiens; outline: as §1

SMILES: O=C(CC(=O)Nc1ccc2c(-c3cccc(F)c3)n[nH]c2c1)Nc1ccc(Cl)c(C(F)(F)F)c1
- GI50 at 72 h [1]: > 10000 nM
- GI50 [2]: 1120 nM
- GI50 [3]: 179 nM

SMILES: O=C(CC(=O)Nc1ccc2c(/C=C/c3ccccn3)n[nH]c2c1)Nc1ccc(Cl)c(C(F)(F)F)c1
- GI50 at 72 h [1]: 7400 nM
- GI50 [2]: 25 nM
- GI50 [3]: 2 nM
- RatioGI50 [4]: 12

SMILES: O=C(CC(=O)Nc1ccc2c(/C=C/c3ccccn3)n[nH]c2c1)Nc1cccc(C(F)(F)F)c1
- GI50 at 72 h [1]: > 10000 nM
- GI50 [2]: 216 nM
- GI50 [3]: 86 nM

SMILES: O=C(Nc1ccc(Cl)c(C(F)(F)F)c1)Nc1ccc2c(/C=C/c3ccccn3)n[nH]c2c1
- GI50 at 72 h [1]: 1900 nM
- GI50 [2]: 1600 nM
- GI50 [3]: 1150 nM

SMILES: O=C(CC(=O)Nc1ccc2c(/C=C/c3ccccn3)n[nH]c2c1)Nc1ccc(F)cc1
- GI50 at 72 h [1]: 5860 nM
- GI50 [2]: 554 nM
- GI50 [3]: 111 nM

SMILES: CN1CCN(Cc2ccc(-c3n[nH]c4cc(NC(=O)CC(=O)Nc5ccc(Cl)c(C(F)(F)F)c5)ccc34)cc2)CC1
- GI50 at 72 h [1]: 911 nM
- GI50 [2]: 19 nM
- GI50 [3]: 12 nM

SMILES: CN1CCN(c2ccc(-c3n[nH]c4cc(NC(=O)CC(=O)Nc5ccc(Cl)c(C(F)(F)F)c5)ccc34)cc2)CC1
- GI50 at 72 h [1]: 1350 nM
- GI50 [2]: 25 nM
- GI50 [3]: 12 nM

SMILES: CNC(=O)c1cncc(-c2n[nH]c3cc(NC(=O)CC(=O)Nc4ccc(Cl)c(C(F)(F)F)c4)ccc23)c1
- GI50 at 72 h [1]: > 10000 nM
- GI50 [2]: > 10000 nM
- GI50 [3]: 4840 nM

SMILES: O=C(Nc1ccc2c(/C=C/c3ccccn3)n[nH]c2c1)c1ccc(Cl)c(C(F)(F)F)c1
- GI50 at 72 h [1]: 1710 nM
- GI50 [2]: 2970 nM
- GI50 [3]: 1710 nM

SMILES: CN1CCN(c2cccc(NC(=O)CC(=O)Nc3ccc4c(/C=C/c5ccccn5)n[nH]c4c3)c2)CC1
- GI50 at 72 h [1]: > 10000 nM
- GI50 [2]: > 10000 nM
- GI50 [3]: 6170 nM

SMILES: CNC(=O)c1ccc(-c2n[nH]c3cc(NC(=O)CC(=O)Nc4ccc(Cl)c(C(F)(F)F)c4)ccc23)cc1
- GI50 at 72 h [1]: > 10000 nM
- GI50 [2]: 338 nM
- GI50 [3]: 57 nM
- RatioGI50 [4]: 6

SMILES: O=C(CC(=O)Nc1ccc2c(/C=C/c3ccccn3)n[nH]c2c1)Nc1cccc(Cl)c1
- GI50 at 72 h [1]: 3610 nM
- GI50 [2]: 923 nM
- GI50 [3]: 111 nM

SMILES: Cc1ccc(-c2n[nH]c3cc(NC(=O)CC(=O)Nc4ccc(Cl)c(C(F)(F)F)c4)ccc23)cn1
- GI50 at 72 h [1]: 4910 nM
- GI50 [2]: 183 nM
- GI50 [3]: 59 nM

SMILES: Cc1n[nH]c2cc(NC(=O)CC(=O)Nc3ccc(Cl)c(C(F)(F)F)c3)ccc12
- GI50 at 72 h [1]: > 10000 nM
- GI50 [2]: > 10000 nM
- GI50 [3]: 1880 nM

SMILES: O=C(Cc1ccc(Cl)c(C(F)(F)F)c1)Nc1ccc2c(/C=C/c3ccccn3)n[nH]c2c1
- GI50 at 72 h [1]: 3790 nM
- GI50 [2]: 5500 nM
- GI50 [3]: 3180 nM

SMILES: Cn1cc(-c2n[nH]c3cc(NC(=O)CC(=O)Nc4ccc(Cl)c(C(F)(F)F)c4)ccc23)cn1
- GI50 at 72 h [1]: > 10000 nM
- GI50 [2]: 350 nM
- GI50 [3]: 23 nM
- RatioGI50 [4]: 7 - 15

SMILES: O=C(CC(=O)Nc1cc(F)ccc1F)Nc1ccc2c(/C=C/c3ccccn3)n[nH]c2c1
- GI50 at 72 h [1]: 5080 nM
- GI50 [2]: 3460 nM
- GI50 [3]: 847 nM

SMILES: O=C(CC(=O)Nc1ccc2c(/C=C/c3ccccn3)n[nH]c2c1)Nc1ccccc1
- GI50 at 72 h [1]: 6720 nM
- GI50 [2]: 2220 nM
- GI50 [3]: 117 nM
- RatioGI50 [4]: 19

SMILES: O=C(Nc1ccc(Cl)c(C(F)(F)F)c1)C1(C(=O)Nc2ccc3c(/C=C/c4ccccn4)n[nH]c3c2)CC1
- GI50 at 72 h [1]: > 10000 nM
- GI50 [2]: 1000 nM
- GI50 [3]: 230 nM

SMILES: Cc1cccc(NC(=O)CC(=O)Nc2ccc3c(/C=C/c4ccccn4)n[nH]c3c2)c1
- GI50 at 72 h [1]: > 10000 nM
- GI50 [2]: 1430 nM
- GI50 [3]: 170 nM

SMILES: COc1cccc(NC(=O)CC(=O)Nc2ccc3c(/C=C/c4ccccn4)n[nH]c3c2)c1
- GI50 at 72 h [1]: > 10000 nM
- GI50 [2]: 2740 nM
- GI50 [3]: 234 nM

SMILES: NC(=O)c1cccc(-c2n[nH]c3cc(NC(=O)CC(=O)Nc4ccc(Cl)c(C(F)(F)F)c4)ccc23)c1
- GI50 at 72 h [1]: > 10000 nM
- GI50 [2]: 1550 nM
- GI50 [3]: 339 nM

SMILES: O=C(CC(=O)Nc1ccccc1F)Nc1ccc2c(/C=C/c3ccccn3)n[nH]c2c1
- GI50 at 72 h [1]: 5090 nM
- GI50 [2]: 2160 nM
- GI50 [3]: 312 nM

SMILES: O=C(CC(=O)Nc1ccc2cn[nH]c2c1)Nc1ccc(Cl)c(C(F)(F)F)c1
- GI50 at 72 h [1]: > 10000 nM
- GI50 [2]: > 10000 nM
- GI50 [3]: 2670 nM

SMILES: O=C(CC(=O)Nc1ccc2c(/C=C/c3ccccn3)n[nH]c2c1)Nc1cccc(Br)c1
- GI50 at 72 h [1]: 6090 nM
- GI50 [2]: 943 nM
- GI50 [3]: 113 nM

SMILES: CN(C)c1cccc(NC(=O)CC(=O)Nc2ccc3c(/C=C/c4ccccn4)n[nH]c3c2)c1
- GI50 at 72 h [1]: > 10000 nM
- GI50 [2]: 3870 nM
- GI50 [3]: 594 nM

SMILES: O=C(CC(=O)Nc1ccc2c(-c3cccnc3)n[nH]c2c1)Nc1ccc(Cl)c(C(F)(F)F)c1
- GI50 at 72 h [1]: > 10000 nM
- GI50 [2]: 320 nM
- GI50 [3]: 45 nM
- RatioGI50 [4]: 7 - 15

SMILES: O=C(CC(=O)Nc1ccc2c(/C=C/c3ccccn3)n[nH]c2c1)Nc1cc(F)cc(F)c1
- GI50 at 72 h [1]: 4240 nM
- GI50 [2]: 1870 nM
- GI50 [3]: 399 nM

SMILES: O=C(CC(=O)Nc1c(F)c(F)c(F)c(F)c1F)Nc1ccc2c(/C=C/c3ccccn3)n[nH]c2c1
- GI50 at 72 h [1]: 3680 nM
- GI50 [2]: 2950 nM
- GI50 [3]: 1300 nM

Reference: ChEMBL document CHEMBL4304743, “Discovery of ( E)- N1-(3-Fluorophenyl)- N3-(3-(2-(pyridin-2-yl)vinyl)-1 H-indazol-6-yl)malonamide (CHMFL-KIT-033) as a Novel c-KIT T670I Mutant Selective Kinase Inhibitor for Gastrointestinal Stromal Tumors (GISTs)” (J Med Chem, 2019)
